Measured values taken from ChEMBL document CHEMBL1157200, “Carboxymethylated pyridoindole antioxidants as aldose reductase inhibitors: Synthesis, activity, partitioning, and molecular modeling” (Bioorg Med Chem, 2008).

Key:
[1] = molecular target: T1, Aldo-keto reductase family 1 member B1 (Rattus norvegicus, UniProt P07943); test: Inhibition of Wistar rat lens aldose reductase 2
Outline: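 Lens ALR2 partially purified from male Wistar rats (8–9 weeks). Reaction: 4.67 mM D,L-glyceraldehyde, 0.11 mM NADPH, 0.067 M phosphate pH 6.2; started with substrate, NADPH loss at 340 nm read 4 min after 1 min lag at 30 °C. Blank lacks substrate and includes inhibitor. IC50 from semilog curves, ≥4 concentrations giving 25–75% inhibition.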

[2] = Lipophilicity in 1-octanol/phosphate buffer at pH 7.4 assessed as distribution ratio by shake flask method; format: physicochemical; settings: octanol/water
Outline: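 Shake-flask method at room temperature with mutually saturated phases: compound 100 µM final in 0.1 M phosphate buffer pH 7.4 containing 0.15 M KCl, shaken with 1-octanol for 3 h. Phases separated by 1 h centrifugation; both measured by UV spectrophotometry. D is organic/aqueous total concentration; mean ± SD of ≥3 experiments.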

[3] = Antioxidant activity assessed as inhibition of AAPH-induced peroxidation of DOPC liposome after 80 mins by thiocyanate method; format: functional
Outline: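 DOPC unilamellar liposomes (0.8 mM final) in 20 mM phosphate buffer pH 7.4 with AAPH initiator (10 mM final) and varying test concentrations at 50 °C. Aliquots extracted with ice-cold CHCl3/MeOH (2:1) containing BHT; lipid hydroperoxides measured by thiocyanate method, absorbance at 500 nm. IC50 taken at 80 min.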

[4] = Inhibition of Wistar rat kidney aldose reductase 1
Outline: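 ALR1 partially purified from male Wistar rat kidney by ammonium sulfate fractionation and DEAE treatment. NADPH consumption followed at 340 nm with 20 mM D-glucuronate and 0.12 mM NADPH in 0.1 M phosphate pH 7.2 at 37 °C; inhibitor also in blank. IC50 from linear part of semilog curves, ≥4 concentrations spanning 25–75% inhibition.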

[5] = molecular target: T1, Aldo-keto reductase family 1 member B1; test: Inhibition of Wistar rat lens aldose reductase 2 using NADPH as substrate
Outline: (§1)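 Kinetic mode of rat lens ALR2 inhibition from double-reciprocal plots of initial velocity, with D,L-glyceraldehyde or NADPH concentration varied, with or without inhibitor (e.g. 20 µM); NADPH consumption read at 340 nm. Kinetic parameters given as mean ± SD of at least three experiments.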

[6] = molecular target: T1, Aldo-keto reductase family 1 member B1; test: Inhibition of Wistar rat lens aldose reductase 2 using D,L-glyceraldehyde as substrate; outline: as §1
[7] = Dissociation constant, acidic pKa of compound; format: physicochemical
Outline: (§2)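 Potentiometric titration with glass/saturated calomel electrodes: compound about 2 mM in water, acidified with 0.1 M HCl to pH about 1.8, titrated with 0.1 M NaOH at 22 °C ± 1 °C, ionic strength held at 0.1 M with KCl.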

[8] = Dissociation constant, basic pKa of compound; format: physicochemical; outline: as §2

| SMILES | IC50 [1] | D [2] | IC50 [3] | IC50 [4] | Ki [5] | Ki [6] | pKa [7] | pKa [8] |
| --- | --- | --- | --- | --- | --- | --- | --- | --- |
| Cc1ccc2c(c1)[C@H]1CN(C)CC[C@H]1N2 [STOBADINE] | > 1000 µM | 2.5 | 25.3 µM | – | – | – | – | – |
| O=C([O-])Cc1ccc2[nH]c3c(c2c1)CN(CCc1ccccc1)CC3.[K+] | 16.7 µM | 0.51 | – | 603 µM | 10.5 µM | 17.7 µM | – | – |
| Cc1c(C)c2c(c(C)c1O)CCC(C)(C(=O)O)O2 (stereo not given) [TROLOX] | – | – | 93.5 µM | – | – | – | – | – |
| CN1CC[C@@H]2Nc3ccc(CC(=O)[O-])cc3[C@@H]2C1.[K+] (racemic) | 381 µM | < 0.1 | – | – | – | – | – | – |
| O=C([O-])Cc1ccc2[nH]c3c(c2c1)CN(Cc1ccccc1)CC3.[K+] | 18.2 µM | 0.35 | – | 328 µM | 11 µM | 17.9 µM | 4.34 | 8.65 |

The next lines start with the values.

| IC50 [1] | D [2] | IC50 [3] | IC50 [4] | Ki [5] | Ki [6] | pKa [7] | pKa [8] | SMILES |
| --- | --- | --- | --- | --- | --- | --- | --- | --- |
| 0.005 µM | – | – | – | – | – | – | – | O=C(O)Cc1nn(Cc2nc3cc(C(F)(F)F)ccc3s2)c(=O)c2ccccc12 [ZOPOLRESTAT] |
| > 1000 µM | 6 | 72.7 µM | – | – | – | – | – | Cc1ccc2[nH]c3c(c2c1)CN(C)CC3 [DEHYDROSTOBADINE] |
| 54 µM | 0.13 | – | 3080 µM | – | – | – | – | CN1CCc2[nH]c3ccc(CC(=O)[O-])cc3c2C1.[K+] |
| 266 µM | 0.2 | 75.6 µM | > 3000 µM | – | – | – | – | O=C([O-])Cc1ccc2c(c1)[C@@H]1CN(Cc3ccccc3)CC[C@@H]1N2.[Na+] (racemic) |
| – | – | – | 56.1 µM | – | – | – | – | CCCC(CCC)C(=O)O [VALPROIC ACID] |
